Eleven molecules from ChEMBL document CHEMBL3132745, “Synthesis and Antimicrobial Activities of His(2-aryl)-Arg and Trp-His(2-aryl) Classes of Dipeptidomimetics” (Medchemcomm, 2014) can be followed below.

Values after ≈ are worked out from the molar mass of the structure shown. Active and inactive are the calls of the source. How the calls were made is not given here. Residues, ends and D or L forms follow the SMILES beside them. *: point of attachment. Boc = CC(C)(C)OC(=O)*; NHBn = c1ccc(CN*)cc1 A value given as a limit tells only on which side of the number the result lay.

Data set [1] deals with LLC-PK1. Briefly: Cytotoxicity against pig LLC-PK1 cells assessed as cell viability after 48 hrs by neutral red uptake assay. In kind it is cell-based, Sus scrofa. The conditions noted are these: llc-pk1, 48 h. In outline:
(§1)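 Neutral red uptake assay on human cancer lines (SK-MEL, KB, BT-549, SK-OV-3) and noncancerous mammalian cells (VERO, LLC-PK1). Highest tested concentration was 10 µg/mL.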

The subject of data set [2] is Vero. Briefly: Cytotoxicity against african green monkey Vero cells assessed as cell viability after 48 hrs by neutral red uptake assay. In kind it is cell-based. The conditions noted are these: chlorocebus sabaeus. In outline:
as §1

Data set [3] relates to SK-OV-3. Nature of the data set: Cytotoxicity against human SKOV3 cells assessed as cell viability after 48 hrs by neutral red uptake assay. The conditions noted are these: sk-ov-3, 48 h. In kind it is cell-based. Put shortly: as §1
For data set [4], the system named is KB. Nature of the data set: Cytotoxicity against human KB cells assessed as cell viability after 48 hrs by neutral red uptake assay. In kind it is cell-based. Put shortly:
as §1

Data set [5] concerns BT-549. Nature of the data set: Cytotoxicity against human BT549 cells assessed as cell viability after 48 hrs by neutral red uptake assay. Particulars: bt-549, 48 h. Format: cell-based. Put shortly:
as §1

In data set [6] the test system is SK-MEL. Briefly: Cytotoxicity against human SK-MEL cells assessed as cell viability after 48 hrs by neutral red uptake assay. In kind it is cell-based. Put shortly: as §1
Data set [7] concerns Escherichia coli. Nature of the data set: Antibacterial activity against Escherichia coli ATCC 35218 assessed as growth inhibition after 16-20 hrs by CLSI method. Format: functional, organism-based.
Data set [8] has as its system Aspergillus fumigatus. Nature of the data set: Antifungal activity against Aspergillus fumigatus assessed as growth inhibition. Format: functional, organism-based.
The subject of data set [9] is Pichia kudriavzevii. Nature of the data set: Antifungal activity against Candida krusei assessed as growth inhibition. In kind it is functional, organism-based.
The subject of data set [10] is Nakaseomyces glabratus. Nature of the data set: Antifungal activity against Candida glabrata assessed as growth inhibition. In kind it is functional, organism-based.
Data set [11] deals with Candida albicans. Nature of the data set: Antifungal activity against Candida albicans assessed as growth inhibition. In kind it is functional, organism-based.
The subject of data set [12] is Cryptococcus neoformans. Nature of the data set: Antifungal activity against Cryptococcus neoformans ATCC 90113 assessed as growth inhibition after 70-74 hrs by CLSI method. In kind it is functional, organism-based.
Setting [13] is: Cryptococcus neoformans, ATCC 90113.
[14] abbreviates: Cryptococcus neoformans, ATCC 90113, read-out: IC50.

For `COC(=O)[C@H](Cc1c[nH]c(-c2ccccc2)n1)NC(=O)[C@H](Cc1c[nH]c2ccccc12)NC(=O)OC(C)(C)C`, the Activity in data set [1], in data set [2], in [3], in [4], in data set [5] and in data set [6] was > 10 µg/mL in each case. Also, the “growth inhibition (GI)” value in data set [7], in data set [8], in data set [9], in [10] and in data set [11] was “inactive” each time. Besides, in data set [12], the IC50 result is “Not Active”. In data set [12], the MFC entry was “inactive”. In data set [12], the MIC result is “inactive”.
Regarding `COc1ccc(-c2nc(C[C@H](NC(=O)[C@H](Cc3c[nH]c4ccccc34)NC(=O)OC(C)(C)C)C(=O)NCc3ccccc3)c[nH]2)cc1`, the Activity in data set [1], in data set [2], in data set [3], in [4], in data set [5] and in data set [6] was > 10 µg/mL throughout. The “growth inhibition (GI)” value in data set [7], in data set [8], in data set [9], in data set [10] and in data set [11] was “inactive” in each case. Also, in data set [12], the concentration for half-maximal inhibition (IC50) entry was “Not Active”. Besides, the MFC result in data set [12] was “inactive”. Further, in data set [12], the MIC entry was “inactive”.
On to `CC(C)(C)OC(=O)N[C@@H](Cc1c[nH]c2ccccc12)C(=O)N[C@@H](Cc1c[nH]cn1)C(=O)NCc1ccccc1` (Boc-Trp-His-NHBn), for which the Activity in data set [1], in data set [2], in [3], in [4], in [5] and in data set [6] was > 10 µg/mL in each case. In addition, the “growth inhibition (GI)” value in data set [7], in data set [8], in [9], in data set [10] and in data set [11] was “inactive” each time. Also, the half-maximal inhibitory concentration (IC50) entry in data set [12] is “Not Active”. Further, the MFC entry in data set [12] was “inactive”. Besides, the MIC entry in [12] was “inactive”.
Turning to `COC(=O)[C@H](CCCNC(=N)N)NC(=O)[C@@H](N)Cc1c[nH]cn1` (H-His-Arg-OMe), the Activity in [1], in [2], in [3], in data set [4], in [5] and in [6] was > 10 µg/mL each time. The “growth inhibition (GI)” value in data set [7], in [8], in data set [9], in data set [10] and in data set [11] was “inactive” in each case. Besides, the IC50 entry in [12] is reported as “Not Active”. Besides, the MFC result in data set [12] was “inactive”. In addition, in [12], the MIC result was “inactive”.
As to `COC(=O)[C@H](CCCNC(=N)N)NC(=O)[C@@H](N)Cc1c[nH]c(-c2ccc(C(C)(C)C)cc2)n1`, the Activity in data set [1], in data set [2], in [3], in [4], in [5] and in data set [6] was > 10 µg/mL in each case. The “growth inhibition (GI)” value in data set [7], in [8], in [9], in [10] and in [11] was “inactive” throughout. In [12] (setting [13]), the MFC stood at 20 µg/mL (≈ 43.7 µM). The minimal inhibitory concentration (MIC) in [12] (setting [13]) was determined as 20 µg/mL (≈ 43.7 µM). For the same molecule, in data set [12] (setting [14]), the concentration for half-maximal inhibition (IC50) was found to be 10.2 µg/mL (≈ 22.2 µM).
As for `COC(=O)[C@H](CCCNC(=N)N)NC(=O)[C@@H](N)Cc1c[nH]c(-c2ccccc2)n1`, the Activity in data set [1], in data set [2], in data set [3], in data set [4], in data set [5] and in data set [6] was > 10 µg/mL in each case. The “growth inhibition (GI)” value in [7], in [8], in data set [9], in [10] and in [11] was “inactive” in each case. Besides, the MFC entry in data set [12] is “inactive”. Besides, the MIC result in data set [12] is “inactive”. In addition, the half-maximal inhibitory concentration (IC50) in data set [12] (setting [14]) was 10.6 µg/mL (≈ 26.3 µM).
Consider `N[C@@H](Cc1c[nH]c2ccccc12)C(=O)N[C@@H](Cc1c[nH]cn1)C(=O)NCc1ccccc1` (H-Trp-His-NHBn), for which the Activity in data set [1], in [2], in data set [3], in [4], in data set [5] and in [6] was > 10 µg/mL in each case. For the same molecule, the “growth inhibition (GI)” value in data set [7], in data set [8], in [9], in data set [10] and in [11] was “inactive” each time. Moreover, the half-maximal inhibitory concentration (IC50) result in data set [12] is listed as “Not Active”. The MFC entry in data set [12] was “inactive”. Moreover, the MIC result in data set [12] is “inactive”.
On to `CC(C)(C)OC(=O)N[C@@H](Cc1c[nH]c2ccccc12)C(=O)N[C@@H](Cc1c[nH]c(-c2ccc(-c3ccccc3)cc2)n1)C(=O)NCc1ccccc1`, for which the Activity in data set [1], in data set [2], in [3], in data set [4], in data set [5] and in data set [6] was > 10 µg/mL each time. Moreover, the “growth inhibition (GI)” value in data set [7], in [8], in data set [9], in data set [10] and in [11] was “inactive” in each case. The half-maximal inhibitory concentration (IC50) result in data set [12] was “Not Active”. In data set [12], the MFC result is “inactive”. The MIC entry in data set [12] was “inactive”.
On to `COC(=O)[C@H](Cc1c[nH]c(-c2ccc(C)cc2)n1)NC(=O)[C@H](Cc1c[nH]c2ccccc12)NC(=O)OC(C)(C)C`, for which the Activity in [1], in [2], in data set [3], in data set [4], in data set [5] and in data set [6] was > 10 µg/mL throughout. Moreover, the “growth inhibition (GI)” value in data set [7], in data set [8], in data set [9], in data set [10] and in [11] was “inactive” throughout. Also, in data set [12], the half-maximal inhibitory concentration (IC50) entry was “Not Active”. The MFC result in [12] was “inactive”. Also, the MIC result in data set [12] was “inactive”.
As to `COC(=O)[C@H](CCCNC(=N)N)NC(=O)[C@H](Cc1c[nH]cn1)NC(=O)OC(C)(C)C` (Boc-His-Arg-OMe), the Activity in [1], in [2], in [3], in [4], in [5] and in data set [6] was > 10 µg/mL throughout. The “growth inhibition (GI)” value in data set [7], in data set [8], in [9], in data set [10] and in data set [11] was “inactive” each time. Moreover, in data set [12], the IC50 entry was “Not Active”. For the same molecule, in [12], the MFC entry is “inactive”. Also, the MIC result in [12] was “inactive”.
Regarding `COC(=O)[C@H](Cc1c[nH]c(-c2cccc3ccccc23)n1)NC(=O)[C@H](Cc1c[nH]c2ccccc12)NC(=O)OC(C)(C)C`, the Activity in [1], in data set [2], in data set [3], in [4], in data set [5] and in data set [6] was > 10 µg/mL each time. Besides, the “growth inhibition (GI)” value in [7], in data set [8], in data set [9], in data set [10] and in data set [11] was “inactive” each time. The half-inhibitory concentration (IC50) entry in [12] was “Not Active”. For the same molecule, the MFC result in data set [12] was “inactive”. The MIC result in data set [12] is “inactive”.

Usually IC50 stands for the concentration that inhibits the measured activity by half. By MFC is commonly meant the lowest tested concentration that kills the fungus rather than only halting it. For orientation: MIC means the least concentration at which growth counts as inhibited.
